Measurements: PMC4201300 (Biochemistry, 2014)
Square brackets hold non-standard residues; d marks the D form. Peptide text beside a SMILES is read from it. pT = C[C@@H](OP(=O)(O)O)[C@H](N)C(=O)O

Columns and labels:
[1] = target: T1, Pellino3a FHA domain (amino acids 40–305) (Homo sapiens, UniProt Q8N2H9); assay: Fluorescence polarization peptide binding assay, Pellino3a FHA domain; conditions: ratio of KD values
T1 sequence (Q8N2H9 40-305): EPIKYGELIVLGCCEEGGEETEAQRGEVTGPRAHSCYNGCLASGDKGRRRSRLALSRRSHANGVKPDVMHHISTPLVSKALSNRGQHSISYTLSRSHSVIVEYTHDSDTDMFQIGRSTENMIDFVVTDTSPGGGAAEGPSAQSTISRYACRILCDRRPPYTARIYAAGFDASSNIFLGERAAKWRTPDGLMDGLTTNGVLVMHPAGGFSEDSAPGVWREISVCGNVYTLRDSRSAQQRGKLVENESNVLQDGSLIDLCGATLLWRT
Method in brief: (§1)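 His6-tagged FHA domains were expressed in E. coli BL21(DE3) pLys. The tag was removed with TEV during dialysis (4 °C for Pellino1, 22 °C for Pellino3a/3b), then cation exchange (pH 6 Pellino1/3b, pH 5.5 Pellino3a) and gel filtration. 50 nM N-terminally fluorescein-labelled phosphopeptide was titrated with 0–190 μM domain in PBS pH 7.4 at 25 °C. Baseline-corrected polarization was fit to a simple isotherm; mean KD from ≥3 experiments, expressed relative to pT141+3Y KD.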

[2] = target: T2, Pellino2 FHA domain (amino acids 15–275 of Pellino2) (Homo sapiens, UniProt Q9HAT8); assay: Fluorescence polarization peptide binding assay, Pellino2 FHA domain; conditions: for fold change in KD relative to pT141+3Y (preference for the pTxxY motif): binding weaker than for pT141+3Y, Figure 4A
T2 sequence (Q9HAT8 15-275): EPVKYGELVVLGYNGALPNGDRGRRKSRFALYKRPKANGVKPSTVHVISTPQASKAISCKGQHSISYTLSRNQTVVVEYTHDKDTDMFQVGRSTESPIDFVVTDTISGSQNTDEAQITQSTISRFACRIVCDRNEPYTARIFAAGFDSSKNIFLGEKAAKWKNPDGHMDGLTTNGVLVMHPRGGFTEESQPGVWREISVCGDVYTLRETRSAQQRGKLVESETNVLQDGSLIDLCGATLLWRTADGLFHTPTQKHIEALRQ

[3] = target: T3, Pellino1 FHA domain (amino acids 2–287) (Mus musculus, UniProt Q8C669); assay: Fluorescence polarization peptide binding assay, Pellino1 FHA domain; conditions: ratio of KD values
T3 sequence (Q8C669 2-287): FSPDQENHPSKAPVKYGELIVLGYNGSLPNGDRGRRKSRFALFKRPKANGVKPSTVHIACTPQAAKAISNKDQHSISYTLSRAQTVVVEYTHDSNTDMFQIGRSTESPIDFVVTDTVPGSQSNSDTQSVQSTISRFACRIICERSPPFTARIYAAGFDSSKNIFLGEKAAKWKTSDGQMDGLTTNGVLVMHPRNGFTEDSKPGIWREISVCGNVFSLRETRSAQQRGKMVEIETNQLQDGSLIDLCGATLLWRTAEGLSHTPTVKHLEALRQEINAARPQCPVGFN
Method in brief: as §1

[4] = target: T4, Pellino3b FHA domain (amino acids 2–304) (Homo sapiens, UniProt Q8N2H9); assay: Fluorescence polarization peptide binding assay, Pellino3b FHA domain; conditions: ratio of KD values
T4 sequence (Q8N2H9 2-304 isoform Q8N2H9-2): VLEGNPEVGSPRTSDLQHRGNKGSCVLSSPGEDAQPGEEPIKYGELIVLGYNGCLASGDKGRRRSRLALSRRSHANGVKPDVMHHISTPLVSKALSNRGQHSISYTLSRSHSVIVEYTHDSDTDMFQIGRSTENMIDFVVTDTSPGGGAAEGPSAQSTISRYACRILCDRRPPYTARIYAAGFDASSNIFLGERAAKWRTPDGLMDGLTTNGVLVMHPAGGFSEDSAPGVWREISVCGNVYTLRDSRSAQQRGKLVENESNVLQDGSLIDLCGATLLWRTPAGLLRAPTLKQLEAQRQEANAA
Method in brief: as §1

Pellino2 = Pellino2 (UniProt Q9HAT8); assay: GST pull-down from lysate, Xpress and pT blots; conditions: reference: wild-type IRAK1-197; sites T141
[5] = target: Pellino2 FHA domain, 15-275 (UniProt Q9HAT8); assay: fluorescence polarization titration; conditions: reference: pT141+3S peptide (native S144); sites S144
Sequence of Pellino2 FHA domain, 15-275 (Q9HAT8 whole entry, looked up, the tested form may be a part): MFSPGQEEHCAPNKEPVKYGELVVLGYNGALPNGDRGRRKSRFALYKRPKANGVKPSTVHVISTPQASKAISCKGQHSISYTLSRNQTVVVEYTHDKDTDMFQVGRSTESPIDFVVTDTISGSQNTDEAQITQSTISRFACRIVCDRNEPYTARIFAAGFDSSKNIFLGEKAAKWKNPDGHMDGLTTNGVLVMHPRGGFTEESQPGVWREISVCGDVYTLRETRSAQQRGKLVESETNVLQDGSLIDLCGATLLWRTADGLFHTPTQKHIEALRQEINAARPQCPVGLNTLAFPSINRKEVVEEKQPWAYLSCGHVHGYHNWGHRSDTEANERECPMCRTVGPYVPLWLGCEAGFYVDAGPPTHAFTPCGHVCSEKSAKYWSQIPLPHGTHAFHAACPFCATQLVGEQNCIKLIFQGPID

[6] = target: IRAK1pT141 peptide (amino acids 137–145 of IRAK1 with phosphothreonine at 141) (human) (UniProt P51617); assay: fluorescence polarisation
Sequence of IRAK1pT141 peptide (amino acids 137–145 of IRAK1 with phosphothreonine at 141) (human) (P51617 whole entry, looked up, the tested form may be a part): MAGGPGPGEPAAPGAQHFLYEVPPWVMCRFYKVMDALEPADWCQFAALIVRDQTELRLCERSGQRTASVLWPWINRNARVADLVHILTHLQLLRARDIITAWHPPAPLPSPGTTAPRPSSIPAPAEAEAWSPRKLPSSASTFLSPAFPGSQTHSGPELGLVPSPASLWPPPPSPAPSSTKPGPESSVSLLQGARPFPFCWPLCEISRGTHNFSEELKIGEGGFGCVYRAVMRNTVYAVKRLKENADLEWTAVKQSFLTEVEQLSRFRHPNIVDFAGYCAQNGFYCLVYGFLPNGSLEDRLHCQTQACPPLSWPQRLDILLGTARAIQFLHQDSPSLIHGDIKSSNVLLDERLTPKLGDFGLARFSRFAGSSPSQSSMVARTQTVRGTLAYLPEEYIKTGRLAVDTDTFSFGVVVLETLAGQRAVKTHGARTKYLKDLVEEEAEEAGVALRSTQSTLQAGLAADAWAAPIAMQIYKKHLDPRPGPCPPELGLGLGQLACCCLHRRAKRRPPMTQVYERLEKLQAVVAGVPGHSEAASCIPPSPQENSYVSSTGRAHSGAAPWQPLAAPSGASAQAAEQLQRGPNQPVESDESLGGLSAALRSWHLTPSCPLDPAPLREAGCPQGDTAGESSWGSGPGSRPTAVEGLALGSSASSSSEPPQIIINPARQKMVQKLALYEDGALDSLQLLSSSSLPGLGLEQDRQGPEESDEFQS

[7] = target: T5, Pellino3b FHA domain (amino acids 2–304) (human, UniProt Q8N2H9-2 2-304); assay: fluorescence polarisation
T5 sequence (looked up): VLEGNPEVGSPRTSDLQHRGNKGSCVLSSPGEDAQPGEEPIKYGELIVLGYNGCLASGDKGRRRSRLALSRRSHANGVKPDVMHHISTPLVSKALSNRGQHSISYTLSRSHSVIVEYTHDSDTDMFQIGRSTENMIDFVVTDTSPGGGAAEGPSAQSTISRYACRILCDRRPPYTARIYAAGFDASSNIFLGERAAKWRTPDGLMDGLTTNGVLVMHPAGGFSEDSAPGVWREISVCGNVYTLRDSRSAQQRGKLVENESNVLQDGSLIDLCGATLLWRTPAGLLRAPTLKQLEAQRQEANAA

[8] = target: T6, Pellino1 FHA domain (amino acids 2–287, mouse) (mouse, UniProt Q8C669 2-287); assay: fluorescence polarisation
T6 sequence (looked up): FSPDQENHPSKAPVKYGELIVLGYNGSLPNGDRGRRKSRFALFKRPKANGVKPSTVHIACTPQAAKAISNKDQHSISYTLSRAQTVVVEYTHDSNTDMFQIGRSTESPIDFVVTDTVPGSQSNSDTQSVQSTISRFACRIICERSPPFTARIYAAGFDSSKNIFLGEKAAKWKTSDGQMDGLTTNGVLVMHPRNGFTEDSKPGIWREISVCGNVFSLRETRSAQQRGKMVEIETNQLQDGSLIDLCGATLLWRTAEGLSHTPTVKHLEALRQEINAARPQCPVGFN

[9] = target: T7, Pellino2 FHA domain (amino acids 15–275 of Pellino2) (human, UniProt Q9HAT8 15-275); assay: fluorescence polarisation
T7 sequence (looked up): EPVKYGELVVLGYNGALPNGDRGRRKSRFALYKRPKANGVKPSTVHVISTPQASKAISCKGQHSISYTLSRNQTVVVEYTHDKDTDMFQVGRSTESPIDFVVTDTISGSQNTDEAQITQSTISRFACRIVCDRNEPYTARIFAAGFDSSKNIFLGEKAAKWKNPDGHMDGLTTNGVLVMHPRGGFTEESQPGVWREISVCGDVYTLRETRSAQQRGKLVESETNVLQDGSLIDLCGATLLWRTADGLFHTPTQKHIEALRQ

[10] = target: scrambled version of the pT141 peptide; assay: fluorescence polarisation

CC(C)C[C@H](NC(=O)[C@H](Cc1ccccc1)NC(=O)[C@@H](NC(=O)[C@H](CO)NC(=O)[C@H](CO)NC(=O)[C@H](C)NC(=O)[C@H](CO)NC(=O)[C@@H](N)Cc1ccc(O)cc1)[C@@H](C)OP(=O)(O)O)C(=O)N[C@@H](CC(=O)O)C(=O)N1CCC[C@H]1C(N)=O [IRAK1pT141+3D] (H-YSASS[pT]FLDP-NH2; N-terminus assumed)
times weaker binding than for the pT141+3Y peptide [1]: at least 13 times
fold change in KD relative to pT141+3Y (preference for the pTxxY motif) [2]: 23 fold
times weaker binding than for the pT141+3Y peptide [3]: at least 13 times
times weaker binding than for the pT141+3Y peptide [4]: at least 13 times

CC[C@H](C)[C@H](NC(=O)[C@H](CC(C)C)NC(=O)[C@H](Cc1ccccc1)NC(=O)[C@@H](NC(=O)[C@H](CO)NC(=O)[C@H](CO)NC(=O)[C@H](C)NC(=O)[C@H](CO)NC(=O)[C@@H](N)Cc1ccc(O)cc1)[C@@H](C)OP(=O)(O)O)C(=O)N1CCC[C@H]1C(N)=O [IRAK1pT141+3I] (H-YSASS[pT]FLIP-NH2; N-terminus assumed)
fold change in KD relative to pT141+3Y (preference for the pTxxY motif) [2]: 12 fold

CC(C)C[C@H](NC(=O)[C@H](Cc1ccccc1)NC(=O)[C@@H](NC(=O)[C@H](CO)NC(=O)[C@H](CO)NC(=O)[C@H](C)NC(=O)[C@H](CO)NC(=O)[C@@H](N)Cc1ccc(O)cc1)[C@@H](C)OP(=O)(O)O)C(=O)N[C@@H](Cc1ccc(O)cc1)C(=O)N1CCC[C@H]1C(N)=O [IRAK1pT141+3Y] (H-YSASS[pT]FLYP-NH2; N-terminus assumed)
KD fold stronger than that for pT141+3S ([2]; ratio of KD values): 4.6 fold

IRAK1 1-197 (from UniProt P51617) T141A
binding against the reference (Pellino2): weaker

IRAK1 137-145 (from UniProt P51617) pT141+3D peptide
fold change (fold weaker KD) [5]: 5

Pellino2 FHA domain (amino acids 15–275 of Pellino2) (from UniProt Q9HAT8 15-275) (domain or fragment)
Kd [6]: 820 nM

fluorescein-YSSAS[pT]FLYP-NH2 (also: fluorescein: FITC or 5,6-FAM) [pT141+3Y peptide (IRAK1pT141 with tyrosine at position +3)]
binding result [7]: binds
Kd [8]: 770 nM
Kd [9]: 180 nM

fluorescein-YSSAS[pT]FLIP-NH2 (also: fluorescein: FITC or 5,6-FAM) [pT141+3I peptide (IRAK1pT141 with isoleucine at position +3)]
binding result [7]: binds
Kd [8]: 1800 nM

B1: Pellino2 FHA domain (amino acids 15–275 of Pellino2) (domain or fragment)
chain: EPVKYGELVVLGYNGALPNGDRGRRKSRFALYKRPKANGVKPSTVHVISTPQASKAISCKGQHSISYTLSRNQTVVVEYTHDKDTDMFQVGRSTESPIDFVVTDTISGSQNTDEAQITQSTISRFACRIVCDRNEPYTARIFAAGFDSSKNIFLGEKAAKWKNPDGHMDGLTTNGVLVMHPRGGFTEESQPGVWREISVCGDVYTLRETRSAQQRGKLVESETNVLQDGSLIDLCGATLLWRTADGLFHTPTQKHIEALRQ
fold weaker affinity than for pT141 [10]: > 100 fold
